Assay results from ChEMBL document CHEMBL5108076, “Target-Focused Library Design by Pocket-Applied Computer Vision and Fragment Deep Generative Linking” (J Med Chem, 2022).

Assays:
[1] = biological target: CDK8/Cyclin C (Homo sapiens) (UniProt P49336+P24863); experiment: Inhibition of Alexa fluor 647 labeled kinase tracer binding to human CDK8/cyclin C at 10 uM incubated for 1 hr by FRET based LanthaScreen Eu-Kinase binding assay relative to control; format: protein-complex assay
Outline: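 Tagged CDK8/CyclinC (5 nM final) with biotin anti-His antibody and Eu-streptavidin; competitor at 10 μM; Alexa Fluor 647 tracer 236 (Kd 8 nM) at 10 nM final. Buffer: HEPES 50 mM pH 7.5, MgCl2 10 mM, EGTA 1 mM, Brij-35 0.01%. Incubated 1 h at room temperature. TR-FRET read with excitation at 337 nm and emission at 665/620 nm. Mean ± SEM of two independent experiments.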

CDK8/Cyclin C = CDK8/Cyclin C (Homo sapiens, UniProt P49336); experiment: Inhibition of Alexa fluor 647 labeled kinase tracer binding to human CDK8/cyclin C incubated for 1 hr by FRET based LanthaScreen Eu-Kinase binding assay; format: protein-complex assay
Chain of CDK8/Cyclin C (P49336 whole entry): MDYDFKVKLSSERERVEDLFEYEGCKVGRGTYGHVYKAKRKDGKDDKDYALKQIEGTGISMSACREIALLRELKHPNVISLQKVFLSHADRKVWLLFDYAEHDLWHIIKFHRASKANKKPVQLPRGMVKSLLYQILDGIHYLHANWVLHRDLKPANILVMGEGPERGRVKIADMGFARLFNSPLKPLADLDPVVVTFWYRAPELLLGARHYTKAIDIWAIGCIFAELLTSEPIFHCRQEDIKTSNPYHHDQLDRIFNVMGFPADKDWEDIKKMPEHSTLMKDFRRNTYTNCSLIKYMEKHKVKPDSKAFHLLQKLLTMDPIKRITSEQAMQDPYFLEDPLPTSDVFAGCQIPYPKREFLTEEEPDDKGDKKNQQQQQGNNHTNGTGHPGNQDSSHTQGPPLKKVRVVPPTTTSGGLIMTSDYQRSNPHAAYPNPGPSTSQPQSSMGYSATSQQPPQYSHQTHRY
Chain of CDK8/Cyclin C (P24863 whole entry, further chain): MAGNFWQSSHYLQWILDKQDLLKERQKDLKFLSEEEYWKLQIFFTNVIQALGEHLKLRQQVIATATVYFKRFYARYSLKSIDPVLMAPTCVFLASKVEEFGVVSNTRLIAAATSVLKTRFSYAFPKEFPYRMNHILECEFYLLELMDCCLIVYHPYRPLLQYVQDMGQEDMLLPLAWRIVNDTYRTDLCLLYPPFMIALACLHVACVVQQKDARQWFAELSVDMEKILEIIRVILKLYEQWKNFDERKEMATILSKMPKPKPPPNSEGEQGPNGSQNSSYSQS

Row | SMILES | inhibition [1] [%] | IC50 (CDK8/Cyclin C) [nM]
1 | c1ccc(COc2ccc(OCc3ccccn3)cc2)nc1 | > 50 | –
2 | COc1ccc(C(O)Cc2cccnc2)cc1 (stereo not drawn) | > 50 | –
3 | Cc1ccc(SC(C)C(=O)NCc2cccnc2)cc1 (stereo not drawn) | > 50 | –
4 | O=C(Nc1ccncc1)c1ccncc1 | > 50 | –
5 | CCOc1ccc(C(=O)Oc2cncc(-c3cnn(-c4ccccc4)c3)c2)cc1 | – | > 25000
6 | CCOc1ccc(C(=O)Oc2cncc(C3CCN(c4ccccc4)CC3)c2)cc1 | – | > 25000
7 | CCOc1ccc(C(=O)Oc2cnccc2C2CCN(c3ccccc3)CC2)cc1 | – | 144
8 | CCOc1ccc(C(=O)Oc2cccnc2)cc1 | > 50 | 377
9 | CCOc1ccc(C(=O)Oc2cnccc2NC(=O)Nc2ccccc2)cc1 | – | 355
10 | CCOc1ccc(C(=O)Oc2cnccc2-c2cnn(-c3ccccc3)c2)cc1 | – | 6.4
11 | COc1ccc(OC(=O)c2cccnc2)cc1 | > 50 | –
12 | CCOc1ccc(C(=O)Oc2cncc(NC(=O)Nc3ccccc3)c2)cc1 | – | > 25000
